The text below walks through data of ChEMBL document CHEMBL1123192 (J Med Chem, 1986).

Some results are limits rather than exact numbers.

For test [1], the target named is T1, Adrenergic receptor alpha-2 (Rattus norvegicus, UniProt P22086+P19328+P22909).
T1 sequence (P22086 whole entry): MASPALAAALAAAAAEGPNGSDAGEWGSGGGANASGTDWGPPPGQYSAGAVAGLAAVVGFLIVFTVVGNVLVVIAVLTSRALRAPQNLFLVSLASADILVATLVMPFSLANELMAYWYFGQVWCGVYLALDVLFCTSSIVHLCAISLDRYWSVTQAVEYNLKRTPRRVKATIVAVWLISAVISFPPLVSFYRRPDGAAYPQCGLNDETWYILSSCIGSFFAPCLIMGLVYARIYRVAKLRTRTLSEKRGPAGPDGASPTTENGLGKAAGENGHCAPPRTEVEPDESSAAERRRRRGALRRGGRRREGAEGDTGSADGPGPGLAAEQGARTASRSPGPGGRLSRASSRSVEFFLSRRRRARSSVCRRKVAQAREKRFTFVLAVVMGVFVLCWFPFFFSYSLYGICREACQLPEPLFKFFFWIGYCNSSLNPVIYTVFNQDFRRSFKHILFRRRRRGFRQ
T1 sequence (P19328 whole entry): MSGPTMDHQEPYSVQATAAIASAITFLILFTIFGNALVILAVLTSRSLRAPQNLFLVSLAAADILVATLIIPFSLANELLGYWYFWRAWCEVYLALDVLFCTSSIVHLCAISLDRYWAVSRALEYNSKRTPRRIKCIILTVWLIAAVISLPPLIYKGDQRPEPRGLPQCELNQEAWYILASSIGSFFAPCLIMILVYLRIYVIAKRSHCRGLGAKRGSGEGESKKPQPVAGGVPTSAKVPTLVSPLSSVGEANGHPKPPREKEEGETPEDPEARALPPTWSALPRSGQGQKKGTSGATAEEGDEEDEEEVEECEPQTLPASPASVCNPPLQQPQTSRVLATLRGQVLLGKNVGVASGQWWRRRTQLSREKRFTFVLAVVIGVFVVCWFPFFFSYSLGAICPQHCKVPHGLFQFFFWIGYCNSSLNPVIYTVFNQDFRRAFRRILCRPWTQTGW
T1 sequence (P22909 whole entry): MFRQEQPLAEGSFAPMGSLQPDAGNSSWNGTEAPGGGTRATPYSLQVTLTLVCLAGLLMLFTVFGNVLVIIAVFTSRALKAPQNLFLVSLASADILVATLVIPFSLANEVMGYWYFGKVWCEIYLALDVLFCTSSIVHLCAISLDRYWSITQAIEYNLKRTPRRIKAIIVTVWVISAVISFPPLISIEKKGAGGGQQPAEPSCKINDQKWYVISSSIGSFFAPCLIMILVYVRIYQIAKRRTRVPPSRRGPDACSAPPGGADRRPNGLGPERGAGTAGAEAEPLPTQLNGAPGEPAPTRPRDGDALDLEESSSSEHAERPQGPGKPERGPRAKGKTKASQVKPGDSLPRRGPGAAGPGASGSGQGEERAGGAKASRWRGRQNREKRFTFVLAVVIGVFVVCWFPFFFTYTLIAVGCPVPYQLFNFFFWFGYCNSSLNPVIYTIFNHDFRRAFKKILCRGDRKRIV
The test can be described thus: The compound was evaluated for the antagonistic activity against alpha-2 adrenergic receptor. It counts as functional.

Test [2] has as its target T2, Adrenergic receptor alpha-1 (Homo sapiens, UniProt P35348+P25100+P35368).
T2 sequence (P35348 whole entry): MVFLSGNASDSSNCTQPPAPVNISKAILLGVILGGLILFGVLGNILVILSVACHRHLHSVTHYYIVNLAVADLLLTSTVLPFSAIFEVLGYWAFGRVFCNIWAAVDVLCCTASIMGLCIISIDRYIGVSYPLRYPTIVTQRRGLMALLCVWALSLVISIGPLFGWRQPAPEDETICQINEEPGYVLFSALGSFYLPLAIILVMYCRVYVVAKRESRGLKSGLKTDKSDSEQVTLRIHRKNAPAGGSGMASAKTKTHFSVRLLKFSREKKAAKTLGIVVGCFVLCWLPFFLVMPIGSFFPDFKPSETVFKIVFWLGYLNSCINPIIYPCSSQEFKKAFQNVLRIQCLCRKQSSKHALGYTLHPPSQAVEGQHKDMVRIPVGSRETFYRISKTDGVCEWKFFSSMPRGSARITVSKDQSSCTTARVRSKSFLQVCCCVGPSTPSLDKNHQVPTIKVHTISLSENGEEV
T2 sequence (P25100 whole entry): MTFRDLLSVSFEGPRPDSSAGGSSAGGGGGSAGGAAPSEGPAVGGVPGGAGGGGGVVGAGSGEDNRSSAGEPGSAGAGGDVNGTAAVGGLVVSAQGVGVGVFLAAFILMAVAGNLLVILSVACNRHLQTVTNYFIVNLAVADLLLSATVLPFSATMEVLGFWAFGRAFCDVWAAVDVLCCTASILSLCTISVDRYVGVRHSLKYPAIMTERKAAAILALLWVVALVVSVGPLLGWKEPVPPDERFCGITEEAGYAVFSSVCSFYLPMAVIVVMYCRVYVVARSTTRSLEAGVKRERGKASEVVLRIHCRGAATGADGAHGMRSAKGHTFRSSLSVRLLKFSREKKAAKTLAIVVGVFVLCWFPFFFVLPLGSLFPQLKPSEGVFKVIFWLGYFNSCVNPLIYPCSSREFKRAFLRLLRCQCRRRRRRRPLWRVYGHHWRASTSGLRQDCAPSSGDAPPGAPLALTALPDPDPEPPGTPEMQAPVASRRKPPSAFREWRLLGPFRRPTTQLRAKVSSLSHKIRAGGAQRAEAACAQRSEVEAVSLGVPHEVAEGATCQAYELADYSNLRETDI
T2 sequence (P35368 whole entry): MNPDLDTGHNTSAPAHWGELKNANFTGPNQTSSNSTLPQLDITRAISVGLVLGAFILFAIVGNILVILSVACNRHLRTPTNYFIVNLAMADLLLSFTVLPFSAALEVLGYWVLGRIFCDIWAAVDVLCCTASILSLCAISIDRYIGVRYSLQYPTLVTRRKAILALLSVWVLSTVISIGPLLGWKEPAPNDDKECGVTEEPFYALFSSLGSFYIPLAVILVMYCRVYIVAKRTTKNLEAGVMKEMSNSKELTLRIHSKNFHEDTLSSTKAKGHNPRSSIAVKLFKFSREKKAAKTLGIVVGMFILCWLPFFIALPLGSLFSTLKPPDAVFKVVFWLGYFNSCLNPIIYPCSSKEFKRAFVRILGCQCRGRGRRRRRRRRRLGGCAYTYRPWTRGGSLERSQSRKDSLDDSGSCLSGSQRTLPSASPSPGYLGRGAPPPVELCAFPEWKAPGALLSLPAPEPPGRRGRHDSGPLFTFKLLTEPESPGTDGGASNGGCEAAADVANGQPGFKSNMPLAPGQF
The test can be described thus: The compound was evaluated for the antagonistic activity against alpha-1 adrenergic receptor. It counts as functional, Oryctolagus cuniculus. The gist of the method: (§1)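 Isolated tissue suited to each receptor test, held in 10-mL organ baths of Krebs-Henseleit solution at 37 °C and gassed with 95% O2/5% CO2. Antagonism was judged by how several concentrations of test agent altered a cumulative concentration-response curve to a receptor-specific agonist.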

For test [3], the target named is Beta-1 adrenergic receptor (Cavia porcellus) (UniProt B0FL73). The test can be described thus: Beta-1-adrenoceptor ISA (intrinsic sympathomimetic activity)using the guinea pig right atria was measured as % increase of positive chronotropic effect (basal spontaneous beating rate) at 1x10E-6 M. The class given is functional.
The species named for the next test is Cavia porcellus. As to the kind of experiment: Beta-2-adrenoceptor ISA (intrinsic sympathomimetic activity)was measured as relaxant effect against a PGF2-alpha contracted guinea pig trachea at 1x10E-5 M. It counts as functional.
The test system of test [4] is Rattus norvegicus. As to the kind of experiment: Maximal change in heart rate (HR) measured as % change from pretreatment value at dose of 50 mg/kg in SHR. The class given is functional. In a few lines: (§2)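 Spontaneously hypertensive rats; test agent dissolved or dispersed in 0.5% methylcellulose and given by gastric gavage at 5 mL/kg after a 1-h equilibration. Doses ranged from 1 to 100 mg/kg, with 4–8 animals per dose. MABP and HR were monitored for 4 h. Pretreatment values and maximal % change were recorded, and maximal changes were compared with vehicle by Dunnett's t test.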

The test system of test [5] is Rattus norvegicus. The test can be described thus: Maximal change in mean arterial blood pressure (MABP) measured as % change from pretreatment value at dose of 50 mg/kg in SHR. The class given is functional. In a few lines:
as §2

Test [6] relates to Rattus norvegicus. As to the kind of experiment: Maximal change in heart rate (HR) measured as pretreatment value at dose of 50 mg/kg in SHR. The class given is functional. The gist of the method: as §2
Test [7] relates to Rattus norvegicus. As to the kind of experiment: Maximal change in mean arterial blood pressure (MABP) measured as pretreatment value at dose of 50 mg/kg in SHR. It counts as functional. The gist of the method: as §2
Test [8] concerns the target Beta-1 adrenergic receptor (Cavia porcellus, UniProt B0FL73). The test can be described thus: The compound was evaluated for the antagonistic activity against beta-1 adrenergic receptor. The class given is functional. The settings on record: read-out: pA2 (converted). The gist of the method:
as §1

Test [9] has as its target Beta-2 adrenergic receptor (Cavia porcellus, UniProt Q8K4Z4). As to the kind of experiment: The compound was evaluated for the antagonistic activity against beta-2 adrenergic receptor. The class given is functional. As to conditions: read-out: pA2 (converted). In a few lines:
as §1

Beta-2 adrenergic receptor, sequence (Q8K4Z4 whole entry): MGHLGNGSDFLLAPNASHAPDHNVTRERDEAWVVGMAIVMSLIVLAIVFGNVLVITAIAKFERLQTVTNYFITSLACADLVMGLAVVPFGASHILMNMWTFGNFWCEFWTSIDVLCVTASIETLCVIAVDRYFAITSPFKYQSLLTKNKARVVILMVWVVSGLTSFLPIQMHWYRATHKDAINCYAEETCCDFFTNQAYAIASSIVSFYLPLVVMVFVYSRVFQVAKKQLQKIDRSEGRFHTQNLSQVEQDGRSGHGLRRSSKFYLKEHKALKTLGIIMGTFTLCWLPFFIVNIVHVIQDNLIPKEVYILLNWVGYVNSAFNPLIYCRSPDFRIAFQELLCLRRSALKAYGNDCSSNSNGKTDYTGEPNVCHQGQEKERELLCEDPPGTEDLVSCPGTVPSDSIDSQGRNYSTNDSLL
Beta-1 adrenergic receptor, sequence (B0FL73 whole entry): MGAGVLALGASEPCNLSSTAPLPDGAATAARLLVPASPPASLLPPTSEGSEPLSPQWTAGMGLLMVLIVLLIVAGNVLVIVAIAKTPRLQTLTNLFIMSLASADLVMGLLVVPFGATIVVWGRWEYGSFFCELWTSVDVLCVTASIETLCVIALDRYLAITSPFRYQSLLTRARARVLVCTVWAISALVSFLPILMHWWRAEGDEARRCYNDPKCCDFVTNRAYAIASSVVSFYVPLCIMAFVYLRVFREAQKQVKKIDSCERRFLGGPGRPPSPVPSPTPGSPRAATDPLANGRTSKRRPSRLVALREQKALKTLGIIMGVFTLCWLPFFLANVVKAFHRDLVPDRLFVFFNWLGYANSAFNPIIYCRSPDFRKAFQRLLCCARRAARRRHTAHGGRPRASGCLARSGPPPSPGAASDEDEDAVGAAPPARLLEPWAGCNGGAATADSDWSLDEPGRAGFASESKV
Beta-1 adrenergic receptor (Cavia porcellus), sequence (B0FL73 1-467): as the sequence (B0FL73 whole entry) above

Turning to `CC(CCc1ccccc1)NCC(O)c1cc(C(N)=O)c2c(ccn2C)c1` (stereo not given), the pA2 is listed as under 5 in [1] and 6.2 in [2]. The Change was 2.7% in [3], 34.6% in the test filed under Cavia porcellus, -15% in the test on Rattus norvegicus [4] and -13% with Rattus norvegicus [5]. The HR with Rattus norvegicus [6] is 411 beats min-1. Also, in the test on Rattus norvegicus [7], the MABP turned out to be 166 mmHg. Further, the figures for the Kb in test [8] and in test [9] were over 1 µM and over 10 µM, respectively.
